Only some compounds are listed: those with a hit (about 2.1% of all), similar ones and a draw of the others.
GSTO1 counter: GSTO1 inhibition, counter-screen for RBBP9 inhibitors. inhibition, % at 5.96 µM. P78417. recombinant GSTO1, activity-based probe fluorescence polarization. 1.1% of 300,000 active;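 active = inhibition above the campaign mean inhibition plus 3 SD, cut at about 35% in these data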
Target sequence (P78417 whole entry, looked up): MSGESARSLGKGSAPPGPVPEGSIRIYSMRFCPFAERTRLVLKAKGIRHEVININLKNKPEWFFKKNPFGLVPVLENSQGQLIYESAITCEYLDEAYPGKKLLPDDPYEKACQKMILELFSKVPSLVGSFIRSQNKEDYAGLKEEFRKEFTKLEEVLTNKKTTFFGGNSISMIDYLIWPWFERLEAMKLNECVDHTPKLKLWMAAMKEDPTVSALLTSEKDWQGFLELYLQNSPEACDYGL
PP1 inh: blocks human PP1-alpha phosphatase, a PP5 counter-screen | purified PP1alpha, OMFP fluorescence | 0.9% of 320,000 active | P62136 | AID 2235 | inhibition, % at 6.7 µM;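 active = inhibition above the mean inhibition of all tested compounds plus 3 SD, computed separately for each screening campaign, cut at about 15% in these data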
Target sequence (P62136 whole entry, looked up): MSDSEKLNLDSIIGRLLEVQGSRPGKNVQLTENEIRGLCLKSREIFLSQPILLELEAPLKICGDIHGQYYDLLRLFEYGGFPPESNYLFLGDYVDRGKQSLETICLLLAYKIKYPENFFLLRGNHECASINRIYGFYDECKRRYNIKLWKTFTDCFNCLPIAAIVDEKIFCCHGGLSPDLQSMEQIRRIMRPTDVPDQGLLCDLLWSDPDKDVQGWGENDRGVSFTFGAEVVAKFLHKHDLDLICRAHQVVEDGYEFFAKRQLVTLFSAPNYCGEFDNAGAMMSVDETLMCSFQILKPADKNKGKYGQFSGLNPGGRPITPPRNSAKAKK
PP5 primary: PP5 (human) phosphatase inhibition; P53041; purified PP5c, OMFP substrate fluorescence; inhibition, % at 6.7 µM; 0.18% of 320,000 active; AID 1987;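 active = inhibition above the campaign's mean inhibition across all tested compounds plus 3 SD, cut at about 9.5% in these data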
TDP2 absorb: blocks human TDP2 phosphodiesterase activity | recombinant TDP2, T5PNP hydrolysis, p-nitrophenol absorbance 415 nm | inhibition, % at 12.8 µM | O95551 | 0.34% of 370,000 active;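 active = inhibition above the mean of all tested compounds plus 3 SD, set per campaign, cut at about 25% in these data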
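System – recombinant human TDP2 · Quantity – TDP2 enzyme at 120 nM final · Doses – single concentration, 12.8 µM nominal, with 1% DMSO · Incubation – 2 h at 37 °C · Measured by – epi absorbance of p-nitrophenol freed from T5PNP by hydrolysis · Read-out – % inhibition relative to enzyme-containing and enzyme-free wells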
Apaf1 inhib: blocks human Apaf-1 apoptosome activity. O14727. reconstituted apoptosome caspase-3 activity, DEVD-Rh110 fluorescence. inhibition, % at 20 µM. 0.71% of 330,000 active; active = inhibition of at least 40% at 20 µM
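System: reconstituted apoptosome with Apaf-1, cytochrome c, caspase-9, procaspase-3, dATP; Signal: Rh110 fluorescence intensity; Schedule: 30 min compound preincubation, 50 min activation, room temperature; Reagent: cytochrome c trigger plus (Z-DEVD)2-Rh110 caspase-3 substrate.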
PP1 confirm: human PP1 phosphatase inhibition, confirmation; purified PP1alpha, OMFP substrate fluorescence; inhibition, % at 6.7 µM; shares compounds with PP1 inh; AID 2358; 52% of 1,900 active;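 active = mean PP1 inhibition above a set limit taken from the earlier primary screen, cut at about 15% in these data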
PP5 inh counter: inhibits human PP5 phosphatase in PP1 counter-screen; shares compounds with PP1 inh; purified PP5c, OMFP fluorescence; inhibition, % at 6.7 µM; 4% of 1,900 active; AID 2360;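 active = mean PP5 inhibition over triplicate wells above about 9.5% taken from the earlier PP1 screen, limit read from the data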
A number is an active result.

For CCCn1c(=O)c(C(=O)NNS(=O)(=O)c2ccc(Cl)cc2)c(O)c2ccccc21 the results were GSTO1 counter inactive, PP1 inh 22, PP5 primary inactive, TDP2 absorb inactive, Apaf1 inhib inactive, PP1 confirm 16 and PP5 inh counter inactive.
CCC(CO)Oc1cc(NCc2cc(C)cc(C)c2)c2ncn(C(C)C)c2c1 (centres undefined) was read as TDP2 absorb inactive and Apaf1 inhib inactive.
Screening O=[N+]([O-])c1ccc2c(c1)CO[C@@]21O[C@H](CCO)C[C@H](O)[C@H]1O returned TDP2 absorb inactive.
For O=C(O)C1C2CCC(O2)C1C(=O)Nc1cccc(F)c1 (centres undefined) the results were GSTO1 counter inactive, PP1 inh 54.6, PP5 primary 52.1, Apaf1 inhib inactive, PP1 confirm inactive and PP5 inh counter 17.3.
Screening CC(CCc1ccccc1)NC(=O)CN1CCN(Cc2ccccc2)C1=O (centres undefined) returned GSTO1 counter inactive, PP1 inh inactive, PP5 primary inactive, TDP2 absorb inactive and Apaf1 inhib inactive.
For COc1ccc2c(c1)CN1C(=O)N(CCc3ccccc3)S(=O)(=O)CC21 (centres undefined) the results were TDP2 absorb inactive.
`C[C@@H]1CNC(=O)c2c(C(=O)N(C)Cc3ccccc3)ncn21` gave TDP2 absorb inactive.
Screening O=C(O)c1cc(-c2ccc(Cl)cc2)n(-c2ccc(F)cc2)n1 returned GSTO1 counter inactive, PP1 inh 47, PP5 primary inactive, TDP2 absorb inactive, Apaf1 inhib inactive, PP1 confirm 37 and PP5 inh counter inactive.
`CCOC(=O)c1sc2nc3c(SCC(=O)O)cc(C(=O)c4cc(F)ccc4O)cn3c(=O)c2c1C` gave GSTO1 counter inactive, PP1 inh 60.9, PP5 primary inactive, TDP2 absorb inactive, PP1 confirm 48.3 and PP5 inh counter inactive.
For COc1ccc(C2NCCc3c2[nH]c2ccccc32)cc1CSc1nc2ccccc2s1 (centres undefined) the results were GSTO1 counter inactive, PP1 inh 19, PP5 primary inactive, TDP2 absorb inactive, PP1 confirm inactive and PP5 inh counter inactive.
Screening CCCCOCCCNC(=O)C[C@H]1C[C@@]2(C(=O)OC)C(=C[C@H](C(C)C)O[C@@H]2C2CC2)N(CCC2=CCCCC2)C1=O returned TDP2 absorb inactive.
For Nn1c(SCc2cccc3ccccc23)nnc1-c1n[nH]c2c1CCC2 the results were TDP2 absorb inactive.
`O=C(Cn1ncc2c([nH]c3ccccc32)c1=O)NCCc1ccc(Cl)cc1` gave GSTO1 counter inactive, PP1 inh 18, PP5 primary inactive, TDP2 absorb inactive, Apaf1 inhib inactive, PP1 confirm 21 and PP5 inh counter inactive.
For Cn1c(SC2CCCC2)nnc1-c1ccco1 the results were TDP2 absorb inactive.
For COc1ccccc1/C=C/C(=O)OCC(=O)Nc1nnc(-c2ccccc2)o1 the results were TDP2 absorb inactive and Apaf1 inhib inactive.
O=C1c2ccccc2C(=O)N1CCSc1ncn[nH]1 was read as GSTO1 counter inactive, PP1 inh inactive, PP5 primary inactive, TDP2 absorb inactive and Apaf1 inhib inactive.
`CC(COc1ccc([N+](=O)[O-])cc1Cl)CN1CCC(C(O)(c2ccccc2)c2ccccc2)CC1` (centres undefined) gave TDP2 absorb inactive.
`O=C(O)C1C2CCC(O2)C1C(=O)Nc1ccc(Br)cc1F` (centres undefined) gave GSTO1 counter inactive, PP1 inh 58, PP5 primary 66, TDP2 absorb inactive, PP1 confirm inactive and PP5 inh counter 21.
For CCc1nc2ccc(C(=O)N3CCN(c4ccccc4)CC3)cc2nc1CC the results were GSTO1 counter inactive, PP1 inh inactive, PP5 primary inactive, TDP2 absorb inactive and Apaf1 inhib inactive.
Cc1ccc(S(=O)(=O)n2ccc3c(OCCOCCSCC(NC(=O)OC(C)(C)C)C(=O)O)cccc32)cc1 (centres undefined) was read as GSTO1 counter inactive, PP1 inh 21, PP5 primary inactive, TDP2 absorb inactive, Apaf1 inhib inactive, PP1 confirm inactive and PP5 inh counter inactive.
COC(=O)[C@]12C[C@H](CC(=O)NCCCN3CCCC3=O)C(=O)N(Cc3ccco3)C1=C[C@H](C(C)(C)C)O[C@@H]2C was read as TDP2 absorb inactive.
COc1cccc(NC(=O)COC(=O)c2c(NC(C)=O)sc(C)c2C)c1 was read as PP1 inh 18.4, PP5 primary inactive, TDP2 absorb inactive, Apaf1 inhib inactive, PP1 confirm 20.8 and PP5 inh counter inactive.
For CN1C[C@]2(C=C3CCCCC3n3c(=O)n(-c4ccccc4)c(=O)n32)N(C(=O)OCc2ccccc2)C1=NC(=O)c1ccccc1 (some centres undefined) the results were TDP2 absorb inactive.
For Nc1cc(=O)[nH]c(SCC(=O)N2N=C(c3ccc4ccccc4c3)CC2c2ccccc2)n1 (centres undefined) the results were GSTO1 counter inactive, PP1 inh 21, PP5 primary inactive, TDP2 absorb inactive, Apaf1 inhib inactive, PP1 confirm inactive and PP5 inh counter inactive.
Screening CCn1c(CSc2nc3ccccc3s2)nnc1SCC(=O)c1ccc(Cl)cc1 returned GSTO1 counter inactive, PP1 inh 22, PP5 primary inactive, TDP2 absorb inactive, Apaf1 inhib inactive, PP1 confirm inactive and PP5 inh counter inactive.
`CC(C)(C)c1ccc(C(=O)NCC(=O)OCC(=O)c2ccc3c(c2)-c2ccccc2C3)cc1` gave GSTO1 counter inactive, PP1 inh 20, PP5 primary inactive, TDP2 absorb inactive, Apaf1 inhib inactive, PP1 confirm inactive and PP5 inh counter inactive.
`CCCCOCCCNC(=O)C[C@@H]1C(=O)N2CCCC3=C2[C@@]1(C(=O)OCC)CCC3` gave TDP2 absorb inactive.
`Cc1ccc(C(=O)O/N=C/c2c(N3CCOCC3)n(C)c3ccccc23)cc1` gave GSTO1 counter inactive, PP1 inh 21, PP5 primary inactive, TDP2 absorb inactive, Apaf1 inhib inactive, PP1 confirm inactive and PP5 inh counter inactive.
For COC(=O)c1ccc2nc(-c3ccco3)c(Cc3ccc(OC)cc3C)n2c1 the results were TDP2 absorb inactive.

Screening data as filed in PubChem BioAssay.
